Reference: ChEMBL document CHEMBL1145339, “N1-Benzoyl-N2-[1-(1-naphthyl)ethyl]-trans-1,2-diaminocyclohexanes: Development of 4-chlorophenylcarboxamide (calhex 231) as a new calcium sensing receptor ligand demonstrating potent calcilytic activity” (J Med Chem, 2006)
pIC50: −log10 of the molar value. Activity calls are given as the source filed them. No cut-off for these calls is given here.

Legend:
Assay type in all cases: functional, cell-based
[1] = molecular target: T1, Extracellular calcium-sensing receptor (Rattus norvegicus) (UniProt P48442); assay: Activity at rat CaSR in CHO cells assessed as inhibition of calcium ion-induced [3H]inositol phosphate accumulation at 10 uM
T1 sequence (whole entry): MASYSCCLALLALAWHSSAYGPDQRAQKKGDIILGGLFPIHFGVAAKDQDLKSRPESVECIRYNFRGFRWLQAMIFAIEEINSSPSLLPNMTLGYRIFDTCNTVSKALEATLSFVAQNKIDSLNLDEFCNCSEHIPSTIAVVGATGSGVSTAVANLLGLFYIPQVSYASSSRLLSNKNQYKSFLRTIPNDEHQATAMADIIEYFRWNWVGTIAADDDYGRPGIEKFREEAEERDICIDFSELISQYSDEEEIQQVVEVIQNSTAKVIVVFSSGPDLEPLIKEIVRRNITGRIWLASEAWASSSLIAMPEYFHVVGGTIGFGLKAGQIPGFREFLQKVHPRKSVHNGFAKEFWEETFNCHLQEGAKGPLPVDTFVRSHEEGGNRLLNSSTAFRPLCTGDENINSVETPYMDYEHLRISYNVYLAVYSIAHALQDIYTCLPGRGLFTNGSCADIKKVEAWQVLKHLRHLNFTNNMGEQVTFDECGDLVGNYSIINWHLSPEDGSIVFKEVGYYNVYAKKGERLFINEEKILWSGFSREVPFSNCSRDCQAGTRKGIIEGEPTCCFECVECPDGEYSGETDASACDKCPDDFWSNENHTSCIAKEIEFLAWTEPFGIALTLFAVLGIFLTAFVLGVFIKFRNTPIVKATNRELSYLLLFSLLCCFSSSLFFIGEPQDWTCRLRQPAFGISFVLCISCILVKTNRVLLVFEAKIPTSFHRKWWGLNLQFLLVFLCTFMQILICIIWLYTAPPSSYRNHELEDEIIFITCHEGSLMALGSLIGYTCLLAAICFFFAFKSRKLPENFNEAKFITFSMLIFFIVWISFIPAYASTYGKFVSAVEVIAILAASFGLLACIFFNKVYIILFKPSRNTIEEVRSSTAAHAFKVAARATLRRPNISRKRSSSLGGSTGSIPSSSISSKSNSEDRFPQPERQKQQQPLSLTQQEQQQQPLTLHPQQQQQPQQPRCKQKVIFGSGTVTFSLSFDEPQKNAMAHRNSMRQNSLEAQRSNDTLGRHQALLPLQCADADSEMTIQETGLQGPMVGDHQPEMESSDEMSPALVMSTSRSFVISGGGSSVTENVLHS
Procedure, shortened: (§1)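 CHO cells stably transfected with rat CaSR, grown in basal Ham's F-12 (0.3 mM Ca2+, 0.6 mM Mg2+). Overnight labelling with myo-[3H]inositol (0.5 µCi/mL). Cells washed, then 15 min at 37°C in basal medium with 10 mM LiCl, then 30 min at 37°C with 9 mM Ca2+ plus compound (10 mM ethanol stock diluted in medium). Reaction stopped with HClO4; [3H]IP isolated by ion exchange.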

[2] = molecular target: T1, Extracellular calcium-sensing receptor (Rattus norvegicus); assay: Activity at rat CaSR in CHO cells assessed as inhibition of calcium ion-induced [3H]inositol phosphate accumulation at 1 uM; procedure, shortened: as §1
[3] = molecular target: T2, Extracellular calcium-sensing receptor (Rattus norvegicus, UniProt P48442); assay: Activity at rat CaSR in CHO cells assessed as inhibition of calcium ion-induced [3H]inositol phosphate accumulation; procedure, shortened: as §1
T2 sequence (P48442 whole entry): T1 sequence (whole entry)

inhibition [1]	inhibition [2] [%]	pIC50 [3]	Compound
0%			COc1ccc(OC)c(S(=O)(=O)N[C@@H]2CCCC[C@H]2NC(C)c2cccc3ccccc23)c1 (relative stereo)
87%	77	6.34	CC(C)(Cc1ccc2ccccc2c1)NC[C@@H](O)COc1cccc(Cl)c1C#N
60%			CC(N[C@@H]1CCCC[C@H]1NS(=O)(=O)c1cccc(Cl)c1)c1cccc2ccccc12 (relative stereo)
73%			CC(N[C@@H]1CCCC[C@H]1NS(=O)(=O)c1ccc(Cl)cc1)c1cccc2ccccc12 (some centres undefined)
1%			CC(N[C@@H]1CCCC[C@H]1NC(=O)Oc1ccccc1)c1cccc2ccccc12 (relative stereo)
95%	50	6.05	CC(N[C@@H]1CCCC[C@H]1NC(=O)c1ccc(OC(F)(F)F)cc1)c1cccc2ccccc12 (relative stereo)
76%	35		CC(N[C@@H]1CCCC[C@H]1NC(=O)c1ccccn1)c1cccc2ccccc12 (relative stereo)
60%			CC(N[C@@H]1CCCC[C@H]1NS(=O)(=O)c1ccc(Cl)c(Cl)c1)c1cccc2ccccc12 (relative stereo)
44%			CC(N[C@@H]1CCCC[C@H]1NS(=O)(=O)c1cccc(C(F)(F)F)c1)c1cccc2ccccc12 (relative stereo)
inactive			C[C@H](N[C@@H]1CCCC[C@H]1NS(=O)(=O)c1ccc(OC(F)(F)F)cc1)c1cccc2ccccc12

The next lines start with the compound.

Compound	inhibition [1]	inhibition [2] [%]	pIC50 [3]
CC(N[C@@H]1CCCC[C@H]1NC(=O)c1ccccc1Cl)c1cccc2ccccc12 (relative stereo)	68%	19	
C[C@H](N[C@@H]1CCCC[C@H]1NC(=O)c1ccc(OC(F)(F)F)cc1)c1cccc2ccccc12	22%		
C[C@H](N[C@H]1CCCC[C@@H]1NS(=O)(=O)c1ccc(OC(F)(F)F)cc1)c1cccc2ccccc12	20%		
CC(N[C@@H]1CCCC[C@H]1NC(=O)c1ccc(Cl)cc1)c1cccc2ccccc12 (relative stereo)	106%	90	
CC(N[C@@H]1CCCC[C@H]1NC(=O)c1ccccc1)c1cccc2ccccc12 (relative stereo)	78%	33	
CC(N[C@@H]1CCCC[C@H]1NS(=O)(=O)c1ccc([N+](=O)[O-])cc1)c1cccc2ccccc12 (relative stereo)	56%		
CC(N[C@@H]1CCCC[C@H]1NS(=O)(=O)c1ccc(C(F)(F)F)cc1)c1cccc2ccccc12 (some centres undefined)	75%		
CC(N[C@@H]1CCCC[C@H]1NC(=O)c1cc2ccccc2[nH]1)c1cccc2ccccc12 (relative stereo)		33	
COc1ccc(S(=O)(=O)N[C@@H]2CCCC[C@H]2NC(C)c2cccc3ccccc23)cc1 (some centres undefined)	62%	12	5.10
C[C@@H](N[C@H]1CCCC[C@@H]1NC(=O)c1ccc(OC(F)(F)F)cc1)c1cccc2ccccc12	100%		6.60
CC(N[C@H]1CCCC[C@@H]1NS(=O)(=O)c1ccc([N+](=O)[O-])cc1)c1ccc(-c2ccccc2)cc1 (relative stereo)	7%		
CC(N[C@@H]1CCCC[C@H]1NS(=O)(=O)c1ccc(Cl)c(Cl)c1Cl)c1cccc2ccccc12 (relative stereo)	59%		
CC(N[C@@H]1CCCC[C@H]1NS(=O)(=O)c1ccc([N+](=O)[O-])cc1)c1ccc2ccccc2c1 (relative stereo)	20%	1	
C[C@@H](N[C@H]1CCCC[C@@H]1NS(=O)(=O)c1ccc(OC(F)(F)F)cc1)c1cccc2ccccc12	90%		5.59
C[C@H](N[C@H]1CCCC[C@@H]1NC(=O)c1ccc(OC(F)(F)F)cc1)c1cccc2ccccc12	inactive		
CC(N[C@@H]1CCCC[C@H]1NC(=O)c1ccccc1C(F)(F)F)c1cccc2ccccc12 (relative stereo)		36	
CC(N[C@@H]1CCCC[C@H]1NC(=O)c1ccc(Cl)c(Cl)c1)c1cccc2ccccc12 (relative stereo)	103%	82	
CC(N[C@@H]1CCCC[C@H]1NS(=O)(=O)c1ccc(OC(F)(F)F)cc1)c1cccc2ccccc12 (relative stereo)	78%	8	5.27
C[C@@H](N[C@@H]1CCCC[C@H]1NS(=O)(=O)c1ccc(OC(F)(F)F)cc1)c1cccc2ccccc12	32%		
O=[N+]([O-])c1ccc(S(=O)(=O)N[C@@H]2CCCC[C@H]2NCc2cccc3ccccc23)cc1 (relative stereo)	6%	1	
C[C@@H](N[C@@H]1CCCC[C@H]1NC(=O)c1ccc(OC(F)(F)F)cc1)c1cccc2ccccc12	95%		5.77
